IDH1 mut inh: blocks human IDH1 R132H reductase activity; O75874; diaphorase/resazurin fluorescence, 60 min; inhibition, % at 10 µM; 70,000 tested, 0.18% active; in the data active = inhibition above about 34%; inconclusive = no clear call, values can overlap the other calls; inactive = below about 11%
T cruzi growth-1: inhibitors of T. cruzi proliferation; T. cruzi beta-gal in NIH3T3, GalScreen luminescence, 90 h; inhibition, % at 8.34 µM; 77,000 tested, 5.9% active;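 active = mean inhibition above about 93%, with at least 55% of replicates each passing it, limit read from the data, passing the limit was not always enough; inconclusive = only one of those two conditions holds; inactive = neither condition holds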
GASC1 inh: inhibitors of human demethylase GASC-1 KDM4C. Q9H3R0. GST-KDM4C 2-372, H3K9me3 peptide, LANCE TR-FRET. inhibition, % at 12.5 µM. 96,000 tested, 0.15% active. AID 720574;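 active = mean replicate inhibition above about 25%, with at least 55% of replicates also reaching it, limit read from the data, passing the limit was not always enough; inconclusive = only one of those two conditions met; inactive = neither condition met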
Target sequence (Q9H3R0 2-372 limits assumed): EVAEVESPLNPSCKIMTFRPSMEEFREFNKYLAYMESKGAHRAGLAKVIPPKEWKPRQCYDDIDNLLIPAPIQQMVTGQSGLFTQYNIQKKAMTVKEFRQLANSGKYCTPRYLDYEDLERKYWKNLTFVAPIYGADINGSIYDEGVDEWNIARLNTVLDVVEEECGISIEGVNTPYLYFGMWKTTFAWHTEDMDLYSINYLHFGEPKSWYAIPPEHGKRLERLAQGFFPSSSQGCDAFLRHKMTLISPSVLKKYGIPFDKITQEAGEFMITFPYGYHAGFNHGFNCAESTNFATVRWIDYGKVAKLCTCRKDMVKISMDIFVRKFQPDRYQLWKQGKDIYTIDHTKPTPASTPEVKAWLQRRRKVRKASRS
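System: N-terminal GST-fused human GASC-1 (KDM4C) fragment, residues 2-372 / Amount: 10 nM GST-KDM4C in enzyme reaction / Also added: H3K9me3 peptide with Fe(II)/2OG / Times: 30 min demethylation and 1 h detection at room temperature / Signal: LANCE TR-FRET / Read-out basis: Fall in 671/618 emission ratio as inhibition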
Pf Dd2 inh: P. falciparum Dd2 growth inhibition | SYBR Green, 72 h; stronger effect = lower value | activity change, % at 10 µM | 94,000 tested, 2.3% active | AID 1159554; in the data active = activity change below about -80%; inconclusive = no clear call, values can overlap the other calls
T cruzi growth-2: blocks T. cruzi growth in NIH3T3 host cells; shares compounds with T cruzi growth-1; T. cruzi beta-gal in NIH3T3, GalScreen luminescence, 90 h; inhibition, % at 8.35 µM; 5,600 tested, 72% active; AID 651739;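 active = mean replicate inhibition above about 95% and at least 55% of replicates individually reaching it, limit read from the data; inconclusive = only one of the two criteria is met; inactive = neither criterion is met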
T cruzi growth-3: blocks T. cruzi growth in NIH3T3 host cells. shares compounds with T cruzi growth-1. inhibition, % at 2.09 µM. T. cruzi beta-gal in NIH3T3, GalScreen luminescence, 90 h. 5,600 tested, 21% active;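 active = mean inhibition above about 95%, with at least 55% of replicates also reaching it, limit read from the data; inconclusive = meets just one of the two conditions; inactive = meets neither condition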
3T3 cytotox: NIH/3T3 (mouse) viability loss. cytotoxicity (signal decrease), % at 8.35 µM. 5,600 tested, 14% active. NIH/3T3 viability, CellTiter-Glo ATP luminescence, 90 h. shares compounds with T cruzi growth-1. AID 651742;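 active = mean signal decrease across replicates above about 35% based on untreated-well scatter, with enough replicates individually passing, limit read from the data; inconclusive = no rule stated though some were filed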
NIH3T3 tox 2: NIH/3T3 (mouse) viability loss; AID 651744; NIH/3T3 viability, CellTiter-Glo ATP luminescence, 90 h; 5,600 tested, 56% active; shares compounds with T cruzi growth-1; inhibition, % at 24.9 µM;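 active = mean loss of cell viability signal at or above a set limit, and enough replicates individually reaching it; inconclusive = meets only the mean limit or only the replicate share; inactive = meets neither condition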
Numbers stand for hits; – = inactive; ? = inconclusive; · = no result shown. Hits are enriched below; roughly 5.8% of the tested compounds scored in any of these assays.

SMILES	IDH1 mut inh	T cruzi growth-1	GASC1 inh	Pf Dd2 inh	T cruzi growth-2	T cruzi growth-3	3T3 cytotox	NIH3T3 tox 2
C[C@@H]1CN([C@H](C)CO)S(=O)(=O)c2ccc(C#CC(C)(C)O)cc2O[C@H]1CN(C)Cc1ccc(-c2ccccc2)cc1	–	121	–	-84	–	110	118	107
C[C@@H]1CN([C@H](C)CO)C(=O)c2cc(C#Cc3ccccc3)cnc2O[C@H]1CN(C)S(=O)(=O)c1ccccc1F	·	?	·	–	105	–	–	46
CO[C@@H]1CN(C)C(=O)c2ccc(NC(=O)c3nc4ccccc4s3)cc2OC[C@H](C)N(Cc2cccnc2)C[C@H]1C	·	–	–	–	·	·	·	·
Cc1ccc(S(=O)(=O)N2C[C@H](O)COC[C@H]3O[C@@H](CC(=O)N[C@@H]4CCN(Cc5ccccc5)C4)CC[C@@H]32)cc1	·	97.9	–	–	–	–	–	–
COc1ccc(-n2c(SCC(=O)Nc3ccc(Cl)cc3Cl)nnc2-c2ccncc2)cc1	–	·	·	·	·	·	·	·
C[C@@H]1CN([C@@H](C)CO)C(=O)c2cc(NC(=O)C3CCCCC3)ccc2O[C@@H](C)CCCCO[C@@H]1CN(C)C(=O)Nc1ccc(C(F)(F)F)cc1	–	–	–	?	·	·	·	·
OC[C@@H]1[C@H](c2ccc(-c3ccccc3F)cc2)[C@H]2CN(Cc3cncnc3)CCCCN12	·	110	–	–	100	–	–	38
N#Cc1ccc(-c2ccc([C@@H]3[C@H](CO)N4CCCCN(S(=O)(=O)c5ccccc5)C[C@@H]34)cc2)cc1	·	?	–	–	–	–	–	43.9
COc1cccc(CNC(=O)[C@H]2[C@H](CO)[C@H]3Cn4c(cccc4=O)[C@@H]2N3C(=O)C2CCCCC2)c1	·	157	–	·	–	–	–	–
C[C@H]1CN([C@@H](C)CO)C(=O)c2cc(C#CCc3ccccc3)cnc2O[C@H]1CN(C)CC1CC1	–	–	–	–	·	·	·	·
C[C@@H]1CCCCO[C@H](CN(C)Cc2ccc(Cl)c(Cl)c2)[C@@H](C)CN([C@@H](C)CO)C(=O)c2cc(NC(=O)Nc3cccc4ccccc34)ccc2O1	·	125	–	-90	101	116	–	–
COc1ccc(-c2ccc([C@H]3[C@@H](CO)N4CCCCN(C(=O)NC(C)C)C[C@H]34)cc2)cc1	·	104.2	–	–	110.4	–	–	85.4
COc1ccc(NC(=O)O[C@@H](c2ccc(OCCO)cc2)[C@H](CCO)OC)cc1	–	·	·	·	·	·	·	·
COc1ccc(NC(=O)Nc2ccc3c(c2)C(=O)N([C@@H](C)CO)C[C@@H](C)[C@@H](CN(C)Cc2ccccc2)OCCCC[C@H](C)O3)cc1	–	102.7	–	–	106.4	–	–	–
C/C=C/c1ccc2c(c1)O[C@H](CN(C)Cc1cncnc1)[C@@H](C)CN([C@H](C)CO)S2(=O)=O	–	·	–	–	·	·	·	·
C[C@@H]1CN([C@H](C)CO)S(=O)(=O)c2ccc(C#Cc3ccccc3F)cc2O[C@H]1CN(C)C(=O)Cc1ccccc1	–	122	–	–	103	–	–	104
CN(C)C(=O)C[C@@H]1C[C@H]2c3cc(NS(=O)(=O)c4ccc(F)cc4)ccc3O[C@H]2[C@H](CO)O1	–	104	–	–	–	–	–	–
CN(CC(=O)Nc1ccccc1C#N)S(=O)(=O)c1ccccc1	–	·	·	·	·	·	·	·
COC(=O)c1c(NC(=O)c2ccc(Cn3cc(Cl)cn3)cc2)sc2c1CCC2	–	·	·	·	·	·	·	·
Cc1ccccc1S(=O)(=O)N1CCCCN2[C@H](CO)[C@H](c3ccc(-c4cncnc4)cc3)[C@@H]2C1	·	112	–	–	101	–	–	–
CCCC#Cc1ccc([C@H]2[C@@H](CO)N3CCCCN(C(=O)NC4CCCC4)C[C@H]23)cc1	·	?	–	–	106	–	44	103
COc1ccc(Oc2c(C(F)(F)F)oc3cc(OCC(=O)Nc4ccccc4F)ccc3c2=O)cc1	–	·	·	·	·	·	·	·
O=C(CS(=O)c1ccc(C(F)(F)F)cc1[N+](=O)[O-])Oc1ccc(C2CCCCC2)cc1 (stereo unspecified)	–	·	·	·	·	·	·	·
O=C(CN1CCOCC1)N1CCCCN2[C@H](CO)[C@@H](c3ccc(C#Cc4ccccc4F)cc3)[C@H]2C1	·	110	–	–	97	–	54	95
COC(=O)c1ccc(Cl)c(NC(=O)CN(c2ccccc2Br)S(C)(=O)=O)c1	–	·	·	·	·	·	·	·
SMILES	IDH1 mut inh	T cruzi growth-1	GASC1 inh	Pf Dd2 inh	T cruzi growth-2	T cruzi growth-3	3T3 cytotox	NIH3T3 tox 2
COc1cc(OC)c(NC(=O)COc2ccc([N+](=O)[O-])cc2)cc1Cl	–	·	·	·	·	·	·	·
C[C@@H]1CCCCO[C@@H](CN(C)C(=O)Nc2cccc3ccccc23)[C@H](C)CN([C@@H](C)CO)C(=O)c2cc(NC(=O)Nc3ccccc3)ccc2O1	–	–	–	–	·	·	·	·
C[C@@H]1CCCCO[C@@H](CN(C)C(=O)Nc2cccc3ccccc23)[C@H](C)CN([C@H](C)CO)C(=O)c2cc(NS(=O)(=O)c3cccs3)ccc2O1	·	105	–	–	105	106	–	–
O=C(C[C@H]1CC[C@H]2[C@@H](COC[C@@H](O)CN2CCC(F)(F)F)O1)NCC1CCCCC1	·	–	–	–	·	·	·	·
CCCC#Cc1ccc([C@@H]2[C@@H](CO)N(C(=O)C3CCCCC3)[C@H]2C#N)cc1	·	–	–	–	·	·	·	·
C=C[C@H]1CN2CC[C@H]1C[C@@H]2C(O)c1ccnc2ccc(OC)cc12 (stereo partly specified)	–	·	·	·	·	·	·	·
CCCN1[C@@H]2c3ccc(C4=CCCC4)c(=O)n3C[C@@H]2[C@@H](CO)[C@@H]1C(=O)NCc1cccc(OC)c1	·	101	–	–	–	–	–	?
CN(C)c1ccc2c(c1)[C@@H]1C[C@@H](CC(=O)N3CCc4ccccc4C3)O[C@@H](CO)[C@@H]1O2	–	135	–	-86	–	–	–	–
NC(=O)CN(c1cc(Cl)ccc1Cl)S(=O)(=O)c1ccccc1	–	·	·	·	·	·	·	·
C[C@H](CO)N1C[C@H](C)[C@H](CN(C)C(=O)Nc2ccccc2)Oc2c(NC(=O)CCCCCC(=O)Nc3ccccc3N)cccc2C1=O	–	·	–	–	·	·	·	·
COc1ccc2c3c([nH]c2c1)[C@H](CO)N(Cc1ccccn1)CC31CCN(Cc2cccc(F)c2)CC1	·	·	–	–	·	·	·	·
COc1cc([N+](=O)[O-])ccc1NC(=O)Nc1nn(Cc2ccc(Cl)c(Cl)c2)cc1Cl	–	·	·	·	·	·	·	·
C[C@@H]1CN([C@@H](C)CO)C(=O)c2cc(NC(=O)Cc3ccccc3)ccc2O[C@@H](C)CCCCO[C@@H]1CN(C)S(=O)(=O)c1ccc(F)cc1	–	–	–	-86.7	·	·	·	·
N#C[C@@H]1[C@H](c2ccccc2)[C@@H](CO)N1C(=O)Cc1ccccc1	·	109	–	–	–	–	–	–
COC(=O)C(C(CO)Cc1ccc(O)c(OC)c1)C(O)c1ccc(O)c(OC)c1 (stereo unspecified)	–	·	·	·	·	·	·	·
COc1ccccc1NC(=O)N1CC[C@@H]2[C@H]1c1cc(C#Cc3ccc(F)cc3)ccc1N(C)[C@@H]2CO	·	?	–	–	99	111	–	–
O=C(C1CCC1)N1CCCCN2[C@@H](CO)[C@H](c3ccc(-c4ccncc4)cc3)[C@@H]2C1	·	?	–	–	102	–	–	?
